Broadly, the IC50 is the concentration that inhibits the measured activity by half.

T1 sequence (O00408 whole entry): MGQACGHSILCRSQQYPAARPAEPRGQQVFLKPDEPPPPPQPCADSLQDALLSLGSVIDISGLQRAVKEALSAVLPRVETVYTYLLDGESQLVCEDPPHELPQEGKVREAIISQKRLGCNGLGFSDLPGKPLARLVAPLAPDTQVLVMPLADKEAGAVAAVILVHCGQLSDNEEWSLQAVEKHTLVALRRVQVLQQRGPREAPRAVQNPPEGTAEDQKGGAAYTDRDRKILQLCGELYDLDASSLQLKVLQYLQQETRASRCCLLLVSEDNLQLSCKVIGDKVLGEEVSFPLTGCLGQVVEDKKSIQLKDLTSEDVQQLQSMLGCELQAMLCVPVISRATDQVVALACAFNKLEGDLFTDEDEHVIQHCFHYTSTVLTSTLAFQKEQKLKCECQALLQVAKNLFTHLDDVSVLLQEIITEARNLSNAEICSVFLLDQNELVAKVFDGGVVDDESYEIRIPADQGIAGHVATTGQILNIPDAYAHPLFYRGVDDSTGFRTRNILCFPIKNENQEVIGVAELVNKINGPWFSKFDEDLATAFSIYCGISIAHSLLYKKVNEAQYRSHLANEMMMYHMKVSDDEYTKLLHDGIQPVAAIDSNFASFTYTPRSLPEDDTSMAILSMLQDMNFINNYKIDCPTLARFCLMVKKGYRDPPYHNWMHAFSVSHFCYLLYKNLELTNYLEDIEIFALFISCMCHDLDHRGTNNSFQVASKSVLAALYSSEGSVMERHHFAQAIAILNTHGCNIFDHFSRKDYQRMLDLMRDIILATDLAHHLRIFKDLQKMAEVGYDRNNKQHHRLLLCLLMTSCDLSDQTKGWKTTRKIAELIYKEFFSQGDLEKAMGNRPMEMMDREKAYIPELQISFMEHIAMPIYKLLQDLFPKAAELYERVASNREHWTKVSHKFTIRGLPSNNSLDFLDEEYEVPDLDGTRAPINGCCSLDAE

The first assay deals with Phosphodiesterase 3 (Homo sapiens, UniProt Q14432+Q13370). Nature of the assay: Inhibition of human platelet phosphodiesterase 3. The essentials:
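PDE3 was separated from PDE2 in human platelet lysate by anion-exchange chromatography. It was assayed under conditions optimal for that isozyme, with the AMP product quantified by reverse-phase HPLC.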
Regarding `O=c1cc(N2CCOCC2)oc2c(-c3ccccc3)cccc12` [LY-294002], the half-maximal inhibitory concentration (IC50) worked out at 100 µM.

A further assay has as its target T1, cGMP-dependent 3',5'-cyclic phosphodiesterase (Homo sapiens, UniProt O00408). Nature of the assay: Inhibitory activity against human platelet phosphodiesterase 2 at 50 uM expressed as percent basal value. The essentials:
(§1)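 PDE2 was purified from human platelet lysate by anion-exchange chromatography. The enzyme was premixed in HEPES buffer with cGMP and inhibitor or DMSO for 90 s at 37 °C, then started with cAMP substrate. The reaction was stopped after 5 min by heating at 100 °C for 3 min. AMP was measured by reverse-phase HPLC at 254 nm against standards and expressed as % of DMSO control (mean ± SE, n ≥ 3).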
In the case of `O=c1cc(N2CCOCC2)oc2c(CCc3ccccc3)cccc12`, the Remaining activity (% of control) worked out at 43%.

The molecule `COc1ccc2oc(N3CCOCC3)cc(=O)c2c1` yielded a Remaining activity (% of control) of 38%.

Take `O=c1cc(N2CCOCC2)oc2c(OCc3ccccc3)cccc12`: the Remaining activity (% of control) was determined as 40%.

`O=c1cc(N2CCOCC2)oc2c(O)cccc12` registered a Remaining activity (% of control) of 19%.

For `O=c1cc(N2CCOCC2)oc2c(-c3ccc(F)cc3)cccc12`, the Remaining activity (% of control) came to 43%.

Molecule `CCc1cc(-c2ccccc2)c2oc(N3CCOCC3)cc(=O)c2c1` had a Remaining activity (% of control) of 47%.

`O=c1cc(N2CCOCC2)oc2cc(OCc3ccccc3)ccc12` showed a Remaining activity (% of control) of 12%.

The molecule `O=c1cc(N2CCOCC2)oc2c(-c3ccccc3)cccc12` [LY-294002] gave a Remaining activity (% of control) of 54%.

`COc1cccc2c(=O)cc(N3CCOCC3)oc12` came in with a Remaining activity (% of control) of 20%.

In turn, `O=c1cc(N2CCOCC2)oc2c(-c3ccc(Oc4ccccc4)cc3)cccc12` displayed a Remaining activity (% of control) of 75%.

Molecule `Cc1c(C#Cc2ccccc2)ccc2c(=O)cc(N3CCOCC3)oc12` gave a Remaining activity (% of control) of 44%.

`O=c1cc(N2CCOCC2)oc2cc(OCc3cccnc3)ccc12`: the Remaining activity (% of control) was determined as 22%.

Consider `O=c1cc(N2CCOCC2)oc2c(C#Cc3ccccc3)cccc12`, for which the Remaining activity (% of control) is 93%.

For the molecule `COc1ccccc1-c1cccc2c(=O)cc(N3CCOCC3)oc12`, the Remaining activity (% of control) worked out at 47%.

In the case of `Cc1c(OCc2ccccc2)ccc2c(=O)cc(N3CCOCC3)oc12`, the Remaining activity (% of control) turned out to be 38%.

In turn, `O=c1cc(N2CCOCC2)oc2c(-c3ccccc3C(F)(F)F)cccc12` gave a Remaining activity (% of control) of 43%.

In turn, `O=c1cc(N2CCOCC2)oc2cc(-c3ccccc3)ccc12` gave a Remaining activity (% of control) of 9%.

`Cc1cc(-c2ccccc2)c2oc(N3CCOCC3)cc(=O)c2c1`: the Remaining activity (% of control) is 60%.

For `O=c1cc(N2CCOCC2)oc2c(-c3ccccc3Cl)cccc12`, the Remaining activity (% of control) was 62%.

Molecule `COc1cc(-c2ccccc2)c2oc(N3CCOCC3)cc(=O)c2c1` displayed a Remaining activity (% of control) of 75%.

Turning to `COc1cc(-c2cccc(Cl)c2)c2oc(N3CCOCC3)cc(=O)c2c1`, the Remaining activity (% of control) was 87%.

For `COc1cc(-c2ccc(Cl)cc2)c2oc(N3CCOCC3)cc(=O)c2c1`, the Remaining activity (% of control) is 67%.

`O=c1cc(N2CCOCC2)oc2c(-c3ccccc3)cc(O)cc12` had a Remaining activity (% of control) of 69%.

In the case of `O=c1cc(N2CCOCC2)oc2c(OCc3cccnc3)cccc12`, the Remaining activity (% of control) came out at 35%.

Consider `Cc1ccccc1-c1cccc2c(=O)cc(N3CCOCC3)oc12`, for which the Remaining activity (% of control) was 47%.

Turning to `O=c1cc(N2CCOCC2)oc2cc(C#Cc3ccccc3)ccc12`, the Remaining activity (% of control) is 92%.

In turn, `Cc1c(-c2ccccc2)ccc2c(=O)cc(N3CCOCC3)oc12` came in with a Remaining activity (% of control) of 31%.

In turn, `COc1cc(-c2ccccc2Cl)c2oc(N3CCOCC3)cc(=O)c2c1` came in with a Remaining activity (% of control) of 78%.

`Cc1c(OCc2cccnc2)ccc2c(=O)cc(N3CCOCC3)oc12` had a Remaining activity (% of control) of 35%.

The next assay concerns the target T1, cGMP-dependent 3',5'-cyclic phosphodiesterase. Nature of the assay: Inhibition of human platelet phosphodiesterase 2. The essentials:
as §1
In turn, `O=c1cc(N2CCOCC2)oc2c(-c3ccccc3)cccc12` [LY-294002] came in with an IC50 of 40 µM.

`CCCCCC[C@@H]([C@@H](C)O)n1cnc2c(N)ncnc21` [EHNA] came in with a 50% inhibitory concentration (IC50) of 5 µM.

For `O=c1cc(N2CCOCC2)oc2c(C#Cc3ccccc3)cccc12`, the IC50 stood at 6 µM. The IC50 values of the last two molecules are within 1.5-fold of each other.

Take `COc1cc(-c2cccc(Cl)c2)c2oc(N3CCOCC3)cc(=O)c2c1`: half-maximal inhibition (IC50) was put at 9 µM.
